In ChEMBL document CHEMBL1914320, “C4-alkylthiols with activity against Moraxella catarrhalis and Mycobacterium tuberculosis” (Bioorg Med Chem, 2011):
Converted amounts (≈) assume the structure as drawn. The source made the active and inactive calls. The rule behind the calls is not given here.

Assays:
[1] = system: Moraxella catarrhalis; assay: Antibacterial activity against beta-lactamase producing Moraxella catarrhalis isolate 1 at 10 ug/disc after overnight incubation by disc diffusion assay; format: functional
Outline: (§1)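 Isolates were held at −80 °C. Five colonies were suspended in Mueller-Hinton broth to a 0.5 McFarland density and swabbed onto MH agar. Discs carried 10 μg compound, applied in methanol and dried at room temperature. Plates were incubated overnight at 37 °C, and the zone of inhibition was measured in mm from the disc edge. Controls were methanol-only and penicillin discs. Run blinded, in triplicate.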

[2] = system: Moraxella catarrhalis; assay: Antibacterial activity against beta-lactamase producing Moraxella catarrhalis isolate 2 at 10 ug/disc after overnight incubation by disc diffusion assay; format: functional; outline: as §1
[3] = system: Moraxella catarrhalis; assay: Antibacterial activity against beta-lactamase producing Moraxella catarrhalis isolate 3 at 10 ug/disc after overnight incubation by disc diffusion assay; format: functional; outline: as §1
[4] = system: Moraxella catarrhalis; assay: Antibacterial activity against beta-lactamase producing Moraxella catarrhalis isolate 4 at 10 ug/disc after overnight incubation by disc diffusion assay; format: functional; outline: as §1
[5] = system: Moraxella catarrhalis; assay: Antibacterial activity against beta-lactamase producing Moraxella catarrhalis isolate 5 at 10 ug/disc after overnight incubation by disc diffusion assay; format: functional; outline: as §1
[6] = system: Moraxella catarrhalis; assay: Antibacterial activity against beta-lactamase producing Moraxella catarrhalis isolate 1 at 10 ug/disc after overnight incubation by disc diffusion assay in presence of 1 mol equiv of glutathione; format: functional
[7] = system: Moraxella catarrhalis; assay: Antibacterial activity against beta-lactamase producing Moraxella catarrhalis isolate 2 at 10 ug/disc after overnight incubation by disc diffusion assay in presence of 1 mol equiv of glutathione; format: functional
[8] = system: Moraxella catarrhalis; assay: Antibacterial activity against beta-lactamase producing Moraxella catarrhalis isolate 3 at 10 ug/disc after overnight incubation by disc diffusion assay in presence of 1 mol equiv of glutathione; format: functional
[9] = system: Moraxella catarrhalis; assay: Antibacterial activity against beta-lactamase producing Moraxella catarrhalis isolate 4 at 10 ug/disc after overnight incubation by disc diffusion assay in presence of 1 mol equiv of glutathione; format: functional
[10] = system: Moraxella catarrhalis; assay: Antibacterial activity against beta-lactamase producing Moraxella catarrhalis isolate 5 at 10 ug/disc after overnight incubation by disc diffusion assay in presence of 1 mol equiv of glutathione; format: functional
[11] = system: Moraxella catarrhalis; assay: Antibacterial activity against beta-lactamase producing Moraxella catarrhalis isolate 6 at 10 ug/disc after overnight incubation by disc diffusion assay in presence of 1 mol equiv of glutathione; format: functional
[12] = system: Moraxella catarrhalis; assay: Antibacterial activity against beta-lactamase producing Moraxella catarrhalis isolate 1 after 48 hrs incubation by microdilution broth method; format: functional; details: isolate 1, 48 h
Outline: (§2)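 Broth microdilution followed CLSI guidelines. Compound was dissolved in 95% ethanol, diluted at least 10-fold into Mueller-Hinton broth, then serially two-fold diluted from 500 to 15.6 μg/mL. Actively growing culture was added at 5 × 10^5 cells/mL. Plates ran 48 h at 37 °C, scored for visible growth at 24 and 48 h. MIC was the lowest concentration without growth. For MBC, 10 μL from each clear well was plated on MH agar. Controls were ethanol and penicillin. Triplicate.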

[13] = system: Moraxella catarrhalis; assay: Antibacterial activity against beta-lactamase producing Moraxella catarrhalis isolate 2 after 48 hrs incubation by microdilution broth method; format: functional; details: isolate 2, 48 h; outline: as §2
[14] = system: Moraxella catarrhalis; assay: Antibacterial activity against beta-lactamase producing Moraxella catarrhalis isolate 3 after 48 hrs incubation by microdilution broth method; format: functional; details: isolate 3, 48 h; outline: as §2
[15] = system: Moraxella catarrhalis; assay: Antibacterial activity against beta-lactamase producing Moraxella catarrhalis isolate 4 after 48 hrs incubation by microdilution broth method; format: functional; details: isolate 4, 48 h; outline: as §2
[16] = system: Moraxella catarrhalis; assay: Antibacterial activity against beta-lactamase producing Moraxella catarrhalis isolate 5 after 48 hrs incubation by microdilution broth method; format: functional; details: isolate 5, 48 h; outline: as §2
[17] = system: Moraxella catarrhalis; assay: Antibacterial activity against beta-lactamase producing Moraxella catarrhalis isolate 6 after 48 hrs incubation by microdilution broth method; format: functional; details: isolate 6, 48 h; outline: as §2
[18] = system: Mycobacterium tuberculosis; assay: Antimycobacterial activity against wild type Mycobacterium tuberculosis H37Rv by Alamar blue assay; format: functional
[19] = system: Escherichia coli; assay: Antibacterial activity against non-beta-lactamase producing Escherichia coli ATCC 25922 at 10 ug/disc after overnight incubation by disc diffusion assay; format: functional, organism-based; outline: as §1
[20] = system: Pseudomonas aeruginosa; assay: Antibacterial activity against non-beta-lactamase producing Pseudomonas aeruginosa ATCC 27853 at 10 ug/disc after overnight incubation by disc diffusion assay; format: functional, organism-based; outline: as §1
[21] = system: Staphylococcus aureus; assay: Antibacterial activity against non-beta-lactamase producing Staphylococcus aureus ATCC 25923 at 10 ug/disc after overnight incubation by disc diffusion assay; format: functional, organism-based; outline: as §1
[22] = system: Enterococcus faecalis; assay: Antibacterial activity against non-beta-lactamase producing Enterococcus faecalis ATCC 29212 at 10 ug/disc after overnight incubation by disc diffusion assay; format: functional, organism-based; outline: as §1
[23] = system: Escherichia coli; assay: Antibacterial activity against non-beta-lactamase producing Escherichia coli ATCC 25922 after 48 hrs by microdilution broth method; format: functional, organism-based; outline: as §2
[24] = system: Pseudomonas aeruginosa; assay: Antibacterial activity against non-beta-lactamase producing Pseudomonas aeruginosa ATCC 27853 after 48 hrs by microdilution broth method; format: functional, organism-based; outline: as §2
[25] = system: Staphylococcus aureus; assay: Antibacterial activity against non-beta-lactamase producing Staphylococcus aureus ATCC 25923 after 48 hrs by microdilution broth method; format: functional, organism-based; outline: as §2
[26] = system: Enterococcus faecalis; assay: Antibacterial activity against non-beta-lactamase producing Enterococcus faecalis ATCC 29212 after 48 hrs by microdilution broth method; format: functional, organism-based; outline: as §2
[27] = system: Moraxella catarrhalis; assay: Antibacterial activity against beta-lactamase producing Moraxella catarrhalis isolate 6 at 10 ug/disc after overnight incubation by disc diffusion assay; format: functional; outline: as §1
[28] = system: Moraxella catarrhalis; assay: Antibacterial activity against beta-lactamase producing Moraxella catarrhalis isolate 2 at 500 ug/ml after overnight incubation by disc diffusion assay; format: functional, organism-based
[29] = system: Moraxella catarrhalis; assay: Antibacterial activity against beta-lactamase producing Moraxella catarrhalis isolate 3 at 500 ug/ml after overnight incubation by disc diffusion assay; format: functional, organism-based
[30] = system: Moraxella catarrhalis; assay: Antibacterial activity against beta-lactamase producing Moraxella catarrhalis isolate 4 at 500 ug/ml after overnight incubation by disc diffusion assay; format: functional, organism-based
[31] = system: Moraxella catarrhalis; assay: Antibacterial activity against beta-lactamase producing Moraxella catarrhalis isolate 5 at 500 ug/ml after overnight incubation by disc diffusion assay; format: functional, organism-based
[32] = system: Moraxella catarrhalis; assay: Antibacterial activity against beta-lactamase producing Moraxella catarrhalis isolate 6 at 500 ug/ml after overnight incubation by disc diffusion assay; format: functional, organism-based
[33] = system: Mycobacterium tuberculosis; assay: Antimycobacterial activity against wild type Mycobacterium tuberculosis H37Rv at 200 ug/ml by Alamar blue assay; format: functional, organism-based

CCC(C=O)(CC)SSC(CC)(CC)C1C(OC)C(=O)N1CC(=O)OC (racemic)
inhibition zone (IZ) [1]: inactive | zone of inhibition at 10 µg/disc ([2]; read-out: IZ): 10 mm | inhibition zone (IZ) [3]: inactive | inhibition zone (IZ) [4]: inactive | zone of inhibition at 10 µg/disc ([5]; read-out: IZ): 7 mm | inhibition zone (IZ) [6]: inactive | zone of inhibition at 10 µg/disc ([7]; read-out: IZ): 7 mm | inhibition zone (IZ) [8]: inactive | inhibition zone (IZ) [9]: inactive | zone of inhibition at 10 µg/disc ([10]; read-out: IZ): 7 mm | inhibition zone (IZ) [11]: inactive | MBC [12]: > 500 µg/mL | MBC [13]: > 500 µg/mL | MBC [14]: < 15.6 µg/mL | MBC [15]: < 15.6 µg/mL | MBC [16]: < 15.6 µg/mL | MBC [17]: < 15.6 µg/mL | MBC [18]: 200 µg/mL (≈ 493 µM) | Activity [19]: inactive | Activity [20]: inactive | Activity [21]: inactive | Activity [22]: inactive | Activity [23]: inactive | Activity [24]: inactive | Activity [25]: inactive | Activity [26]: inactive | inhibition zone (IZ) [27]: inactive

O=C1CC(Sc2ccc(O)cc2)N1 (racemic)
MBC [12]: > 500 µg/mL | MBC [13]: < 15.6 µg/mL | MBC [14]: < 15.6 µg/mL | MBC [15]: < 15.6 µg/mL | MBC [16]: < 15.6 µg/mL | MBC [17]: < 15.6 µg/mL | MBC [18]: > 200 µg/mL | Activity [19]: inactive | Activity [20]: inactive | Activity [21]: inactive | Activity [22]: inactive | Activity [23]: inactive | Activity [24]: inactive | Activity [25]: inactive | Activity [26]: inactive

CCC(CC)(CO)SC1CC(=O)N1 (stereo unspecified)
inhibition zone (IZ) [6]: inactive | inhibition zone (IZ) [7]: inactive | inhibition zone (IZ) [8]: inactive | inhibition zone (IZ) [9]: inactive | inhibition zone (IZ) [10]: inactive | Activity [19]: inactive | Activity [20]: inactive | Activity [21]: inactive | Activity [22]: inactive | Activity [23]: inactive | Activity [24]: inactive | Activity [25]: inactive | Activity [26]: inactive

Nc1ccc(SC2CC(=O)N2S(=O)(=O)O)cc1 (racemic)
inhibition zone (IZ) [1]: inactive | inhibition zone (IZ) [2]: inactive | inhibition zone (IZ) [3]: inactive | zone of inhibition at 10 µg/disc ([4]; read-out: IZ): 8 mm | inhibition zone (IZ) [5]: inactive | inhibition zone (IZ) [6]: inactive | inhibition zone (IZ) [7]: inactive | inhibition zone (IZ) [8]: inactive | zone of inhibition at 10 µg/disc ([9]; read-out: IZ): 8 mm | inhibition zone (IZ) [10]: inactive | inhibition zone (IZ) [11]: inactive | antibacterial activity (active/not active) [28]: Active | antibacterial activity (active/not active) [29]: Active | antibacterial activity (active/not active) [30]: Active | antibacterial activity (active/not active) [31]: Active | antibacterial activity (active/not active) [32]: Active | antimycobacterial activity (active/not active) [33]: Active | Activity [19]: inactive | Activity [20]: inactive | Activity [21]: inactive | Activity [22]: inactive | Activity [23]: inactive | Activity [24]: inactive | Activity [25]: inactive | Activity [26]: inactive | inhibition zone (IZ) [27]: inactive
